One compound from ChEMBL document CHEMBL1221219, “Selective blockade of 2-arachidonoylglycerol hydrolysis produces cannabinoid behavioral effects” (Nat Chem Biol, 2009) can be followed below.

The subject of experiment [1] is Mus musculus. Description: Antinociceptive activity against formalin-induced pain in C57B1/6J mouse assessed as paw lifting or licking during early phase (0 to 10 mins) at 40 m/kg, po administered 2 hrs before formalin challenge. It counts as functional, organism-based.
The test system of experiment [2] is Mus musculus. Description: Visceral analgesic activity against C57B1/6J mouse assessed as inhibition of acetic acid-induced writhing response for 20 mins at 16 mg/kg, ip pretreated 2 hr before acetic acid challenge. It counts as functional, organism-based. Also on record: dose 16 mg/kg. In a few lines: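 Male C57Bl/6J mice (6-8 weeks) dosed 16 mg kg^-1 i.p. in 4:1 v/v PEG300:Tween80, with vehicle controls. Assessed in the tetrad test for cannabinoid effects or in the acetic acid-induced abdominal stretching assay.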
On the technique in general: In writhing tests, fewer writhes than in controls are read as antinociception.

Experiment [3] deals with T1, Monoacylglycerol lipase ABHD6 (Mus musculus) (UniProt Q8R2Y0).
T1 sequence (whole entry): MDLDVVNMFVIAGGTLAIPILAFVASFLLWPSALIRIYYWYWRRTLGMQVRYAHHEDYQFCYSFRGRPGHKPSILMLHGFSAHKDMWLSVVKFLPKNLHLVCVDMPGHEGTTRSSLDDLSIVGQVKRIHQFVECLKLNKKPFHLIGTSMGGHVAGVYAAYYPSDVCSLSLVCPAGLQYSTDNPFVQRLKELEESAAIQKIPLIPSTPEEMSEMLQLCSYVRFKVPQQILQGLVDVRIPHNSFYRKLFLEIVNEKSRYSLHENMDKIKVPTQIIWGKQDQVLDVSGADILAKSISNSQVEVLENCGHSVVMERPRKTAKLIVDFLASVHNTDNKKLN
Description: Inhibition of ABHD6 in C57B1/6J mouse brain membrane at 10 uM after 30 mins by competitive activity-based protein profiling method. It counts as cell membranes. The method, boiled down:
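Mouse brain membrane proteome at 1 mg ml^-1 in PBS was preincubated with inhibitor (1 nM-10 μM) for 30 min at 37°C. FP-rhodamine was then added at 2 μM final for 30 min at room temperature, followed by SDS-PAGE and in-gel fluorescence scanning.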

Experiment [4] relates to Mus musculus. Description: Inhibition of MAGL in C57B1/6 mouse nucleus accumbens assessed as increase in interstitial level of 2-AG at 10 mg/kg, ip by following neuronal depolarization by microdialysis. The class given is functional, organism-based. On the set-up: dose 10 mg/kg. In a few lines: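 Male C57Bl/6 mice received 10 mg kg^-1 i.p. 1 h before neuronal depolarization. 2-AG and AEA were sampled by in vivo microdialysis from the nucleus accumbens.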

The test system of experiment [5] is Mus musculus. Description: Antinociceptive activity against formalin-induced pain in C57B1/6J mouse assessed as paw lifting or licking during late phase (20-40 mins) at 40 m/kg, po administered 2 hrs before formalin challenge. The class given is functional, organism-based.
The target in experiment [6] is T2, Cytosolic phospholipase A2 (Homo sapiens) (UniProt P47712).
T2 sequence (whole entry): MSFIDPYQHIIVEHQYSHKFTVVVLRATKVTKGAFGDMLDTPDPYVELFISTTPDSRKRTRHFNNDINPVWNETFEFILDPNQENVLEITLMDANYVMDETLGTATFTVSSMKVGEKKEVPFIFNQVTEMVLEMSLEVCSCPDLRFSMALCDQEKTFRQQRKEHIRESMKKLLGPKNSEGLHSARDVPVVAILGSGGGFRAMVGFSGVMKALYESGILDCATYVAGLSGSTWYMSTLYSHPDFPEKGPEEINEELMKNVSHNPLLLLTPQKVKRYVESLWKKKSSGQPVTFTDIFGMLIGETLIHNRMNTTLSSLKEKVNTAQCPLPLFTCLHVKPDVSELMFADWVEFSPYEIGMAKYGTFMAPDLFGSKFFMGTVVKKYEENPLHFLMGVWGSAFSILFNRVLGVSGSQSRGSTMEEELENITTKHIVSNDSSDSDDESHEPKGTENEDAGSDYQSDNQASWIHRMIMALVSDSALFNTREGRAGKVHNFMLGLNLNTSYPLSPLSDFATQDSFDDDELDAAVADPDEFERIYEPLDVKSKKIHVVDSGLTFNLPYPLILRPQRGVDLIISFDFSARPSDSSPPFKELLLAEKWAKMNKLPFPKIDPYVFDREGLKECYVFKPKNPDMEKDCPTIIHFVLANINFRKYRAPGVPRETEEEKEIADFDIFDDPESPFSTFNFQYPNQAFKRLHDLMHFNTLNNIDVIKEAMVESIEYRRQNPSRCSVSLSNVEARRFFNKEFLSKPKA
As to the kind of experiment: Inhibition of recombinant cPLA2 4a expressed in HEK293 cells at 20 uM by FP-rhodamine labeling method. It counts as cell-based.

Experiment [7] relates to Mus musculus. As to the kind of experiment: Inhibition of […] in C57B1/6J mouse brain membrane assessed as residual 2-AG hydrolysis activity at 16 mg/kg, ip after 4 hrs relative to control. It counts as functional. The conditions noted are these: route intraperitoneal. In a few lines:
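Brain membranes from mice given 4-40 mg kg^-1 i.p. for 4 h were assayed for 2-AG hydrolysis by LC-MS substrate assay. Activity is expressed relative to vehicle control.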

For experiment [8], the system named is Mus musculus. As to the kind of experiment: Inhibition of TPP2 in C57B1/6J mouse brain membrane at 16 mg/kg, ip after 4 hrs by competitive activity-based protein profiling-MudPIT method. The class given is functional, organism-based. On the set-up: dose 16 mg/kg. In a few lines:
(§1)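 After i.p. dosing in 4:1 PEG300:Tween80, male C57Bl/6J mice were killed at 4 h. Brain membrane proteomes from treated and vehicle mice were labelled with FP-biotin. Labelled proteins were enriched on avidin, digested on-bead with trypsin and analysed by multidimensional LC-MS. Proteins were identified by SEQUEST, and dosed samples were compared with vehicle.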

The test system of experiment [9] is Mus musculus. Description: Inhibition of MAGL in C57B1/6J mouse brain membrane at 16 mg/kg, ip after 4 hrs by competitive activity-based protein profiling-MudPIT method. It counts as functional, organism-based. On the set-up: dose 16 mg/kg. The method, boiled down:
as §1

For experiment [10], the system named is Mus musculus. Description: Inhibition of FAAH in C57B1/6J mouse brain membrane assessed as elevated level of N-acylethanolamine at 10 mg/kg, ip by competitive activity-based protein profiling method. The class given is functional, organism-based. On the set-up: dose 10 mg/kg.
In experiment [11] the target is T3, Fatty-acid amide hydrolase 1 (Mus musculus, UniProt O08914).
T3 sequence (O08914 whole entry): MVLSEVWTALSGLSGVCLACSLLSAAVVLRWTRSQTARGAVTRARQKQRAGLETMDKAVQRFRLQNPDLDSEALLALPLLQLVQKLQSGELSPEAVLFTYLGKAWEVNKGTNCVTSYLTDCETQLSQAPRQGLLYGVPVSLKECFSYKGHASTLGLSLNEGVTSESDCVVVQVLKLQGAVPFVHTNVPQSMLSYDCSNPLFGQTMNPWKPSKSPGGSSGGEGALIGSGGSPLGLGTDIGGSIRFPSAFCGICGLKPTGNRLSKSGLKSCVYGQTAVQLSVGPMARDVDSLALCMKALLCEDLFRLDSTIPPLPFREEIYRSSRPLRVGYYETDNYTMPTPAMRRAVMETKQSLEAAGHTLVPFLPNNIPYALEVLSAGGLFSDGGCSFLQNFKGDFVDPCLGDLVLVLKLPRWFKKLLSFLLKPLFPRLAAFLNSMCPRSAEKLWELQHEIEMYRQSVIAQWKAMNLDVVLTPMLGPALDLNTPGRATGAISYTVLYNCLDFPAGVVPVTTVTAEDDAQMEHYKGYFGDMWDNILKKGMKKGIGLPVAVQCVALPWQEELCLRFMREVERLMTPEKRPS
Description: Inhibition of FAAH in C57B1/6J mouse brain membrane after 20 mins by using oleamide as a substrate by LC-MS method. The class given is cell membranes. The method, boiled down: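 Mouse brain membrane proteome pre-incubated with inhibitor for 30 min at 37°C, then oleamide (FAAH substrate) added. Hydrolysis quantified by an LC-MS substrate assay.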

SMILES strings stand for the structures. Active and inactive are the calls of the source. The rule behind the calls is not given here.

`O=C(Oc1ccc([N+](=O)[O-])cc1)N1CCC(C(O)(c2ccc3c(c2)OCO3)c2ccc3c(c2)OCO3)CC1`: the result in the experiment on Mus musculus [1], in the experiment with Mus musculus [2] and with Mus musculus [5] was Active. For the same compound, the inhibition entry (in [3]; in the experiment on Mus musculus [4]; in the experiment on Mus musculus [9]; in the experiment on Mus musculus [10]) was “Active” in each case. In addition, the inhibition result (in experiment [6]; in the experiment with Mus musculus [8]) was “inactive” throughout. The Activity in the experiment with Mus musculus [7] was 35%. Moreover, the IC50 (in general, the concentration that gives 50% inhibition) in [11] was 4 µM.
